Laboratory results taken from ChEMBL document CHEMBL5329167, “Design, synthesis and evaluation of halogenated phenazine antibacterial prodrugs targeting nitroreductase enzymes for activation” (RSC Med Chem, 2023).
Values after ≈ are worked out from the molar mass of the structure shown. Active and inactive are the calls of the source. The rule behind the calls is not given here.

Assays:
[1] = Metal chelating activity assessed as formation of phenazine-iron complex measured for 1 to 60 mins by UV-vis spectroscopy; settings: time 1-60 min
Outline: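 Compound from a 10 mM DMSO stock diluted in DMSO in a cuvette, alone or with ammonium iron(II) sulfate hexahydrate (10 mM aqueous stock). Spectra of the compound-only cuvette and the iron-containing cuvette are compared by UV-vis spectrometry to judge phenazine–iron(II) complex formation.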

[2] = test system: Staphylococcus aureus; experiment: Antibacterial activity against methicillin-resistant Staphylococcus aureus 1707 assessed as zone of inhibition at 10 mM incubated for 16 hrs by agar diffusion assay; assay type: functional
Outline: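 Modified Kirby-Bauer disk diffusion. 100 µL MRSA 1707 inoculum (OD₆₀₀ 0.7, ~10⁸ CFU) spread on LB agar and left 30 min. 10 µL of 10 mM DMSO compound solution then pipetted onto the plate. Incubation 16 h at 37 °C; zone of inhibition area (cm²) measured. Three independent experiments.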

[3] = test system: Staphylococcus aureus; experiment: Antibacterial activity against methicillin-resistant Staphylococcus aureus 1707 assessed as bacterial growth inhibition incubated for 16 hrs by CLSI based broth microdilution method; assay type: functional
Outline: (§1)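 Broth microdilution per CLSI in LB, eleven two-fold serial dilutions spanning 0.10 to 100 µM. Inoculum ~10⁵ cells/well from fresh log-phase culture (OD₆₀₀ 0.6–0.8). MIC taken as lowest concentration preventing growth after 16 h at 37 °C, read by OD₆₀₀ turbidity. DMSO vehicle control, top 0.5% v/v. At least three independent experiments.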

[4] = test system: Staphylococcus aureus; experiment: Antibacterial activity against methicillin-resistant Staphylococcus aureus BAA-1707 assessed as bacterial growth inhibition incubated for 16 hrs by CLSI based broth microdilution method; assay type: functional; outline: as §1
[5] = test system: Staphylococcus aureus; experiment: Antibacterial activity against methicillin-resistant Staphylococcus aureus BAA-44 assessed as bacterial growth inhibition incubated for 16 hrs by CLSI based broth microdilution method; assay type: functional; outline: as §1
[6] = test system: Staphylococcus epidermidis; experiment: Antibacterial activity against Staphylococcus epidermidis 12228 assessed as bacterial growth inhibition incubated for 16 hrs by CLSI based broth microdilution method; assay type: functional
Outline: (§2)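 CLSI broth microdilution in LB: eleven 2-fold serial dilutions, 0.10–100 µM. DMSO vehicle/negative control diluted from 0.5% v/v. Wells seeded with ~10⁵ cells from log-phase culture (OD₆₀₀ 0.6–0.8), held 16 h at 37 °C. MIC taken as the lowest concentration preventing growth by OD₆₀₀ turbidity. Minimum three independent experiments.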

[7] = test system: Staphylococcus epidermidis; experiment: Antibacterial activity against methicillin-resistant Staphylococcus epidermidis 35984 assessed as bacterial growth inhibition incubated for 16 hrs by CLSI based broth microdilution method; assay type: functional; outline: as §1
[8] = test system: Enterococcus; experiment: Antibacterial activity against vancomycin-resistant Enterococcus 700221 assessed as bacterial growth inhibition incubated for 16 hrs by CLSI based broth microdilution method; assay type: functional
Outline: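 Growth scored by OD₆₀₀ turbidity after 16 h at 37 °C; MIC is the lowest concentration preventing growth. DMSO vehicle control up to 0.5% v/v. Three or more independent experiments.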

[9] = test system: Enterococcus faecalis; experiment: Antibacterial activity against Enterococcus faecalis OG1RF assessed as bacterial growth inhibition incubated for 16 hrs by CLSI based broth microdilution method; assay type: functional
Outline: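 Broth microdilution per CLSI in brain-heart infusion: eleven 2-fold dilutions spanning 0.10–100 µM, with DMSO vehicle/negative control topping at 0.5% v/v. Inoculum ~10⁵ cells/well from log-phase culture (OD₆₀₀ 0.6–0.8). 37 °C, 16 h. MIC is the lowest concentration preventing growth, read as OD₆₀₀ turbidity. At least three independent experiments.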

[10] = test system: Streptococcus pneumoniae; experiment: Antibacterial activity against Streptococcus pneumoniae 6303 assessed as bacterial growth inhibition incubated for 16 hrs by CLSI based broth microdilution method; assay type: functional; outline: as §2
[11] = Cytotoxicity against HEK293 cells incubated for 48 hrs by MTT assay; assay type: toxicity, cell-based; settings: human
Outline: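 HEK-293 cells (10⁴/well) in DMEM with 10% FBS, penicillin/streptomycin, settled overnight at 37 °C, 5% CO₂. Medium replaced with compound at 0.10–100 µM (2-fold steps); DMSO as negative control. After 48 h at 37 °C, MTT (5 mg/mL stock) added for 3 h. Formazan dissolved in DMSO, OD read at 570 nm. Eight replicates per treatment.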

[12] = test system: Staphylococcus aureus; experiment: Antibacterial activity against Staphylococcus aureus clinical isolate 129 assessed as bacterial growth inhibition incubated for 16 hrs by CLSI based broth microdilution method; assay type: functional
[13] = test system: Staphylococcus aureus; experiment: Antibacterial activity against Staphylococcus aureus clinical isolate 138 assessed as bacterial growth inhibition incubated for 16 hrs by CLSI based broth microdilution method; assay type: functional
[14] = test system: Staphylococcus aureus; experiment: Antibacterial activity against Staphylococcus aureus clinical isolate 147 assessed as bacterial growth inhibition incubated for 16 hrs by CLSI based broth microdilution method; assay type: functional
[15] = test system: Staphylococcus aureus; experiment: Antibacterial activity against Staphylococcus aureus clinical isolate 156 assessed as bacterial growth inhibition incubated for 16 hrs by CLSI based broth microdilution method; assay type: functional
[16] = test system: Staphylococcus epidermidis; experiment: Antibacterial activity against Staphylococcus epidermidis clinical isolate CL-1 assessed as bacterial growth inhibition incubated for 16 hrs by CLSI based broth microdilution method; assay type: functional
[17] = Hemolytic activity against red blood cells (unknown origin) at 200 uM; assay type: toxicity, cell-based, Erythrocyte; settings: read-out: Activity
[18] = test system: Staphylococcus aureus; experiment: Antibacterial activity against methicillin-resistant Staphylococcus aureus clinical isolate 2 assessed as bacterial growth inhibition incubated for 16 hrs by CLSI based broth microdilution method; assay type: functional
[19] = test system: Staphylococcus aureus; experiment: Antibacterial activity against methicillin-resistant Staphylococcus aureus clinical isolate 1 assessed as bacterial growth inhibition incubated for 16 hrs by CLSI based broth microdilution method; assay type: functional
[20] = Lipophilicity, LogP of compound in octanol-water mixture incubated for 1 hr by UV-vis spectroscopy; assay type: physicochemical
Outline: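 Shake-flask partition: compound in octanol (1% v/v DMSO) mixed with equal volume water, stirred vigorously, left 1 h at room temperature to separate. Octanol-phase concentration measured by UV-Vis at 370 or 380 nm against a serial-dilution standard curve. Water concentration obtained by mass balance; LogP = log10(Coct/Cw). Acetophenone as positive control. Three independent experiments.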

Row | SMILES | Activity [1] | diameter of the inhibition zone (DIZ) [2] [cm2] | MIC [3] [µM] | MIC [4] [µM] | MIC [5] [µM] | MIC [6] [µM] | MIC [7] [µM] | MIC [8] [µM] | MIC [9] [µM] | MIC [10] [µM] | CC50 at 48 h [11] [µM] | MIC [12] [µM] | MIC [13] [µM] | MIC [14] [µM] | MIC [15] [µM] | MIC [16] [µM] | hemolysis at 200 µM [17] [%] | MIC [18] [µM] | MIC [19] [µM] | logP at 1 h [20]
1 | Cc1cccc2nc3c(OS(=O)(=O)Cc4ccccc4)c(Br)c(Cl)c(Br)c3nc12 | inactive | 0 | > 100 | > 100 | > 100 | > 100 | > 100 | > 100 | > 100 | > 100 | 49.6 | > 100 | > 100 | > 100 | > 100 | > 100 | – | – | – | –
2 | Oc1c(Br)cc(Br)c2nc3ccccc3nc12 | Active | 5.08 | – | – | – | 2.35 (≈ 0.832 µg/mL) | – | – | 18.8 (≈ 6.66 µg/mL) | 1.17 (≈ 0.414 µg/mL) | – | – | – | – | – | – | < 1 | 1.56 (≈ 0.552 µg/mL) | 0.78 (≈ 0.276 µg/mL) | 0.25
3 | O=[N+]([O-])c1ccc(CS(=O)(=O)Oc2c(Br)cc(Br)c3nc4c(C(F)(F)F)cc(C(F)(F)F)cc4nc23)cc1 | inactive | 2.57 | 1.56 (≈ 1.08 µg/mL) | 1.56 (≈ 1.08 µg/mL) | 4.69 (≈ 3.23 µg/mL) | 0.15 (≈ 0.103 µg/mL) | 0.78 (≈ 0.538 µg/mL) | 1.56 (≈ 1.08 µg/mL) | 0.78 (≈ 0.538 µg/mL) | 0.2 (≈ 0.138 µg/mL) | 2.9 | – | – | – | – | – | 10.4 | – | – | –
4 | Oc1c(Br)cc(Br)c2nc3cc(Cl)ccc3nc12 | Active | 1.7 | 0.1 (≈ 0.0388 µg/mL) | 0.075 (≈ 0.0291 µg/mL) | 0.15 (≈ 0.0583 µg/mL) | 0.3 (≈ 0.117 µg/mL) | – | – | – | 0.3 (≈ 0.117 µg/mL) | – | – | – | – | – | – | < 1 | – | – | –
5 | O=[N+]([O-])c1ccc(CS(=O)(=O)Oc2c(Br)cc(Br)c3nc4cc(Cl)ccc4nc23)cc1 | inactive | 0.66 | 0.1 (≈ 0.0588 µg/mL) | 0.1 (≈ 0.0588 µg/mL) | 0.15 (≈ 0.0881 µg/mL) | 0.15 (≈ 0.0881 µg/mL) | 0.39 (≈ 0.229 µg/mL) | 0.59 (≈ 0.347 µg/mL) | 4.69 (≈ 2.76 µg/mL) | 0.15 (≈ 0.0881 µg/mL) | 6.4 | – | – | – | – | – | < 1 | – | – | –
6 | CN[C@H](CC(C)C)C(=O)N[C@H]1C(=O)N[C@@H](CC(N)=O)C(=O)N[C@H]2C(=O)N[C@H]3C(=O)N[C@H](C(=O)N[C@H](C(=O)O)c4cc(O)cc(O)c4-c4cc3ccc4O)[C@H](O)c3ccc(c(Cl)c3)Oc3cc2cc(c3O[C@@H]2O[C@H](CO)[C@@H](O)[C@H](O)[C@H]2O[C@H]2C[C@](C)(N)[C@H](O)[C@H](C)O2)Oc2ccc(cc2Cl)[C@H]1O [VANCOMYCIN] | – | – | – | – | 0.3 (≈ 0.435 µg/mL) | 1.56 (≈ 2.26 µg/mL) | 0.59 (≈ 0.855 µg/mL) | > 100 | 1.56 (≈ 2.26 µg/mL) | 0.59 (≈ 0.855 µg/mL) | – | – | – | – | – | 0.59 (≈ 0.855 µg/mL) | < 1 | – | – | –
7 | COc1cccc(OC)c1C(=O)N[C@@H]1C(=O)N2[C@@H]1SC(C)(C)[C@@H]2C(=O)O [METHICILLIN] | – | – | – | – | – | – | – | – | – | – | – | 37.5 (≈ 14.3 µg/mL) | 37.5 (≈ 14.3 µg/mL) | 6.25 (≈ 2.38 µg/mL) | 25 (≈ 9.51 µg/mL) | 12.5 (≈ 4.76 µg/mL) | – | > 100 | 37.5 (≈ 14.3 µg/mL) | –
8 | O=S(=O)(Cc1ccccc1)Oc1c(Br)cc(Br)c2nc3c(C(F)(F)F)cc(C(F)(F)F)cc3nc12 | inactive | 1.07 | > 100 | > 100 | 18.8 (≈ 12.1 µg/mL) | 0.15 (≈ 0.0966 µg/mL) | 1.56 (≈ 1 µg/mL) | 0.78 (≈ 0.502 µg/mL) | 0.39 (≈ 0.251 µg/mL) | 0.2 (≈ 0.129 µg/mL) | 3.6 | – | – | – | – | – | – | – | – | –
